Measurements: BindingDB's records for doi:10.1021/jm900106f (St. Jude Children'S Research Hospital, 2009)
pIC50: −log10 of the molar value.

molecular target: T1, Zinc finger protein GLI1 (Homo sapiens, UniProt P08151); assay: Inhibition of exogenously transfected human Gli1-mediated transcriptional activity in mouse C3H10T1/2 cells after 24 hrs by luciferase reporter gene assay
T1 sequence (P08151 whole entry): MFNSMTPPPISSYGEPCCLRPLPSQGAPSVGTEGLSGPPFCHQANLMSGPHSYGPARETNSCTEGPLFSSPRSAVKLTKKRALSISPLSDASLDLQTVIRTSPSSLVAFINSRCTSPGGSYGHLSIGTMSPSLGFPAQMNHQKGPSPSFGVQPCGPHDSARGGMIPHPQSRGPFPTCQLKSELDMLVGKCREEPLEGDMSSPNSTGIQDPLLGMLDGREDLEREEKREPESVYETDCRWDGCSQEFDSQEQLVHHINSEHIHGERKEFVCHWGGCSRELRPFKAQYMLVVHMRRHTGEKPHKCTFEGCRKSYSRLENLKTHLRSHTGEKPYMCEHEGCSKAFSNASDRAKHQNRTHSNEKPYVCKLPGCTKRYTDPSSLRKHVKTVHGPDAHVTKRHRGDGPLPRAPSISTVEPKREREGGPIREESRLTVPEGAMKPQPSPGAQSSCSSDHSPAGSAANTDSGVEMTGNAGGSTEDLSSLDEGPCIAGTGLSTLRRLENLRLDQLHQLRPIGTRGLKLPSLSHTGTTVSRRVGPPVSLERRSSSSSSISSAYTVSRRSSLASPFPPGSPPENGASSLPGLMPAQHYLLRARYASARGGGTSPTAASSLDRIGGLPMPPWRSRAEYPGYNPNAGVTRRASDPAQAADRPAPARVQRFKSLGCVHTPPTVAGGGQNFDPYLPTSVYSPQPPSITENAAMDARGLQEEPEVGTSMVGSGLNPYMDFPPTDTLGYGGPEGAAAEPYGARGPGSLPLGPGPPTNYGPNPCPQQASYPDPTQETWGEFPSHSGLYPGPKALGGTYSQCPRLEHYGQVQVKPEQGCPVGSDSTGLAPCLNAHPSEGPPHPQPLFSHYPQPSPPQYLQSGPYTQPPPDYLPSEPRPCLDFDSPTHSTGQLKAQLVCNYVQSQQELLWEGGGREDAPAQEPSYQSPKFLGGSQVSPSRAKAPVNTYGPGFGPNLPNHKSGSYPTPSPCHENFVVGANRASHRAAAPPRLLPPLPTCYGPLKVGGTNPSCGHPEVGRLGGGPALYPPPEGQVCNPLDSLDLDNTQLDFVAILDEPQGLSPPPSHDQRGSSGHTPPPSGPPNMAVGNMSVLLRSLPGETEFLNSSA
How it was run: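 They were replated 18 h later, given compound or DMSO 6 h after plating, and exposed for 24 h at 37 °C, 5% CO2. Lysate was read by dual luciferase as firefly/Renilla, triplicate, DMSO = 0%. IC50 came from curve fitting.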

Row | SMILES | pIC50
1 | C[C@H](C(=O)N(CCc1ccc(O)cc1)CCc1ccc(O)cc1)c1cccc(C(=O)c2ccccc2)c1 [(S)-2-(3-Benzoylphenyl)-N,N-bis(4-hydroxyphenethyl)propanamide] | 5.03
2 | CCCN(CCc1ccc(O)cc1)C(=O)[C@@H](C)c1cccc(C(=O)c2ccccc2)c1 [(S)-2-(3-Benzoylphenyl)-N-(4-hydroxyphenethyl)-N-propylpropanamide] | 5.16
3 | C[C@H](C(=O)NCCc1ccc(O)cc1)c1cccc(C(=O)c2ccccc2)c1 [(S)-2-(3-Benzoylphenyl)-N-(4-hydroxyphenethyl)propanamide] | 4.94
